Here are results for four molecules from ChEMBL document CHEMBL1153925, “Synthesis, characterization and biological activity of ring-substituted 6-benzylamino-9-tetrahydropyran-2-yl and 9-tetrahydrofuran-2-ylpurine derivatives” (Bioorg Med Chem, 2009).

Molecules are shown by their SMILES. Activity calls are given as the source filed them. The calls are words filed in the database; no cut-off is given here.

The test system of the experiment is Nicotiana tabacum. Kind of experiment: Cytokinin activity in tobacco callus assessed as stimulation of callus growth relative to 6-benzylaminopurine. It is filed as functional, organism-based. In a few lines: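 Compounds dissolved in DMSO, diluted with water to 5 × 10^-2 M stock, then diluted in medium to 10^-8 to 10^-4 M. Final DMSO ≤0.2%; solvent control 0.2% DMSO. Readout was cytokinin-dependent tobacco callus growth. Activity is expressed relative to 10^-6 M BAP (=100%) at each compound's optimal concentration. Five replicates per concentration; whole test run at least twice.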
As to `COc1ccc(CNc2ncnc3c2ncn3C2CCCCO2)c(OC)c1OC` (centres undefined), the outcome was inactive. Under `COc1ccc(CNc2ncnc3c2ncn3C2CCCCO2)cc1OC` (centres undefined) stands “inactive”. Regarding `COc1ccc(CNc2ncnc3c2ncn3C2CCCCO2)c(OC)c1` (centres undefined), the result was inactive.

Turning to `COc1cc(CNc2ncnc3c2ncn3C2CCCCO2)cc(OC)c1` (centres undefined), the result was inactive.
